How the values were obtained:
Rattus norvegicus [1] = experiment: Dose producing 50% fall in heart rate in anesthetized rats; format: functional
Summary of the method: (§1)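 Male Hooded Lister rats (300-380 g) under urethane anaesthesia, 37 °C. Increasing iv doses via femoral vein at 45 min intervals. BP recorded from carotid artery; HR derived from the BP signal. Peak effect within 1 min, expressed as % of predose. Value is the dose giving a transient 50% fall in mean BP or HR; 95% confidence limits.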

[2] = Ratio of 50% fall blood pressure to that of rhythmic slow wave activity in anesthetized rats; format: functional
Summary of the method: (§2)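 Same anaesthetized-rat dosing as above. Ratio of iv dose giving a transient 50% fall in BP (or HR) to the iv dose giving an arecoline-equivalent (0.32 mg/kg) change in hippocampal theta power.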

[3] = Partition coefficient is determined in octanol/buffer solution at pH 12; format: physicochemical
Rattus norvegicus [4] = experiment: Dose producing […] rhythmic slow wave activity in anesthetized rats; format: functional
[5] = Ratio of 50% fall in heart rate to that of […] slow wave activity in anesthetized rats; format: functional; summary of the method: as §2
[6] = molecular target: Muscarinic acetylcholine receptor; experiment: In vitro affinity evaluated using [3H]- oxotremorine as radioligand in rat cerebral cortex for muscarinic acetylcholine receptor; format: tissue-based
[7] = Ratio of 50% fall in heart rate to that of in blood pressure in anesthetized rats; format: functional
[8] = molecular target: T1, Muscarinic acetylcholine receptor M3 (Homo sapiens, UniProt P20309); experiment: In vitro affinity is evaluated, using quinuclidynyl benzylate (QNB) as radioligand in human cloned Muscarinic acetylcholine receptor M3
[9] = molecular target: Muscarinic acetylcholine receptor; experiment: In vitro affinity evaluated using [3H]- quinuclidinyl benzilate as radioligand in rat cerebral cortex for muscarinic acetylcholine receptor; format: tissue-based
Rattus norvegicus [10] = experiment: Dose producing 50% fall in blood pressure in anesthetized rats; format: functional; summary of the method: as §1
[11] = molecular target: T2, Muscarinic acetylcholine receptor M2 (Homo sapiens, UniProt P08172); experiment: In vitro affinity is evaluated, using quinuclidynyl benzylate (QNB) as radioligand in human cloned Muscarinic acetylcholine receptor M2
T2 sequence (P08172 whole entry): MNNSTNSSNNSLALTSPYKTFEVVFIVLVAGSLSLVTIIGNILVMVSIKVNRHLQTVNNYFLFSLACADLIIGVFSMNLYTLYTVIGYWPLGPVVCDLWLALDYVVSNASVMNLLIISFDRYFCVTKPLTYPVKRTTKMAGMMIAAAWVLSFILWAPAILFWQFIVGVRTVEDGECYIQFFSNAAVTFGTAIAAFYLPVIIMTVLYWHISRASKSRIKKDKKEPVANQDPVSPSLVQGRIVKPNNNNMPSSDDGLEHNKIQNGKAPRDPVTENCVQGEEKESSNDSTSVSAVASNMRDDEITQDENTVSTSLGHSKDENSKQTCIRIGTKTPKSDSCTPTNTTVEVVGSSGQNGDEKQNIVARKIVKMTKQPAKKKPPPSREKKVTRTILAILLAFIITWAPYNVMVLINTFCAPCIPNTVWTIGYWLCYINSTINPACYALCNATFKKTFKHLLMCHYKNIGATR

[12] = molecular target: T3, Muscarinic acetylcholine receptor M1 (Homo sapiens, UniProt P11229); experiment: In vitro affinity against human Muscarinic acetylcholine receptor M1 using quinuclidynyl benzylate (QNB)
T3 sequence (P11229 whole entry): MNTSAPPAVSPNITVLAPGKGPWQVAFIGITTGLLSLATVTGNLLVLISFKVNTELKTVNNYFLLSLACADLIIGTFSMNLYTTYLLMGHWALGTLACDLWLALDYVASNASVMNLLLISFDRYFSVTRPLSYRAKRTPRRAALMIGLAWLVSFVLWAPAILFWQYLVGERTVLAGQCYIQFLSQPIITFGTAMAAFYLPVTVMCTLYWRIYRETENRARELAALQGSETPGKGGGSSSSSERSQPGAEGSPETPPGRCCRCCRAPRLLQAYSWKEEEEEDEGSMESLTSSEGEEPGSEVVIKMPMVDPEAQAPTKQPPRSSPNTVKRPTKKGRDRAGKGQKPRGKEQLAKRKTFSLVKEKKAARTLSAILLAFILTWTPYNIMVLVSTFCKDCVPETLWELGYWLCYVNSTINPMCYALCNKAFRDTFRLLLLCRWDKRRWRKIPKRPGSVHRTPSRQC

[13] = molecular target: T4, Muscarinic acetylcholine receptor M4 (Homo sapiens, UniProt P08173); experiment: In vitro affinity is evaluated, using quinuclidynyl benzylate (QNB) as radioligand in human cloned Muscarinic acetylcholine receptor M4
T4 sequence (P08173 whole entry): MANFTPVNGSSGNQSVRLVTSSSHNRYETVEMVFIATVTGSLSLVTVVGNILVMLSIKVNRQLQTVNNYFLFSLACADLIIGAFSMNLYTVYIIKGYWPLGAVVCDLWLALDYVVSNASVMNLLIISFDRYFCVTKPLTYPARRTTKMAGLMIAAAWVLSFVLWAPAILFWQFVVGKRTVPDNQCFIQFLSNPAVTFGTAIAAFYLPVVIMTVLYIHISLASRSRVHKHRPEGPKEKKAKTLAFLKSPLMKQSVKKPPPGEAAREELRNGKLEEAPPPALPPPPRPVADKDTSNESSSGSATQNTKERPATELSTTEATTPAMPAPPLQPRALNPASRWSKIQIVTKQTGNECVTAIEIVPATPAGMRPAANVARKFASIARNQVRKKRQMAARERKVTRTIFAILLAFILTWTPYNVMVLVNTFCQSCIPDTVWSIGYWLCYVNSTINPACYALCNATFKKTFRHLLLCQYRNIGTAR

Mus musculus [14] = experiment: Tremorigenic effects were assessed in mice after subcutaneous administration of the compound; format: functional; details: sc
Summary of the method: (§3)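 Male CD1 mice (25-35 g), dosed sc. Tremor scored subjectively: 0 absent, 1 mild, 2 moderate, 3 severe.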

Rattus norvegicus [15] = experiment: Dose producing 50 % fall in heart rate in anesthetized rats; format: functional; summary of the method: as §1
Rattus norvegicus [16] = species on record: Rattus norvegicus; experiment: Dose inducing hippocampal rhythmic slow wave activity; format: functional, Hippocampus
Summary of the method: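 Male Hooded Lister rats (300-380 g) under urethane anaesthesia, pretreated with atropine methyl nitrate 0.1 mg/kg iv. Dosing iv via femoral vein, saline vehicle. Bipolar electrode in right hippocampal CA1; EEG sampled at 128 Hz. Read-out is change in mean theta power (3–7 Hz).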

Rattus norvegicus [17] = experiment: Extrapyramidal effects was assessed from the dose producing tremors in anesthetized rats
Rattus norvegicus [18] = experiment: Dose producing 50 % fall in mean blood pressure in anesthetized rats; format: functional; summary of the method: as §1
[19] = molecular target: T4, Muscarinic acetylcholine receptor M4; experiment: In vitro affinity is evaluated, using quinuclidynyl benzylate (QNB) radioligand in human cloned Muscarinic acetylcholine receptor M4
Summary of the method: (§4)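 Membranes from CHO cells transfected with human m2, m3 or m4 receptors, prepared in 50 mM Tris (pH 7.4 at 37 °C). Displacement of 0.1 nM [3H]QNB; nonspecific binding defined with atropine sulfate. Incubated to equilibrium at 37 °C, ended by rapid vacuum filtration.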

[20] = molecular target: T2, Muscarinic acetylcholine receptor M2; experiment: In vitro affinity is evaluated, using quinuclidinyl benzilate (QNB) as radioligand in human cloned Muscarinic acetylcholine receptor M2; summary of the method: as §4
[21] = molecular target: T1, Muscarinic acetylcholine receptor M3; experiment: In vitro affinity is evaluated, using quinuclidynyl benzylate (QNB)radioligand in human cloned Muscarinic acetylcholine receptor M3; summary of the method: as §4
[22] = Ratio of 50% fall in blood pressure to that of rhythmic slow wave activity in anesthetized rats; format: functional; summary of the method: as §2
[23] = Ratio of IC50 QNB to that of OXO-M was determined; format: functional
Summary of the method: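 Rat cerebral cortex binding: IC50 for displacement of the antagonist [3H]QNB divided by IC50 for displacement of the agonist [3H]oxotremorine-M, used as an efficacy index.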

[24] = Dissociation constant is the negative logarithm of the equilibrium coefficient of the neutral and charged forms of the compound; format: physicochemical
[25] = Distribution coefficient is the ratio of concentration in lipid phase to the concentration of compound in aqueous phase.; format: physicochemical
Summary of the method: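 Calculated for pH 7.3, not measured. D is the concentration of compound in the lipid phase divided by the concentration of all species in the aqueous phase.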

Mus musculus [26] = species on record: Mus musculus; experiment: Extrapyramidal effects was assessed from the dose producing tremors; format: functional; summary of the method: as §3
Rattus norvegicus [27] = species on record: Rattus norvegicus; experiment: Dose producing […] rhythmic slow wave activity in rat

T1 sequence (P20309 whole entry): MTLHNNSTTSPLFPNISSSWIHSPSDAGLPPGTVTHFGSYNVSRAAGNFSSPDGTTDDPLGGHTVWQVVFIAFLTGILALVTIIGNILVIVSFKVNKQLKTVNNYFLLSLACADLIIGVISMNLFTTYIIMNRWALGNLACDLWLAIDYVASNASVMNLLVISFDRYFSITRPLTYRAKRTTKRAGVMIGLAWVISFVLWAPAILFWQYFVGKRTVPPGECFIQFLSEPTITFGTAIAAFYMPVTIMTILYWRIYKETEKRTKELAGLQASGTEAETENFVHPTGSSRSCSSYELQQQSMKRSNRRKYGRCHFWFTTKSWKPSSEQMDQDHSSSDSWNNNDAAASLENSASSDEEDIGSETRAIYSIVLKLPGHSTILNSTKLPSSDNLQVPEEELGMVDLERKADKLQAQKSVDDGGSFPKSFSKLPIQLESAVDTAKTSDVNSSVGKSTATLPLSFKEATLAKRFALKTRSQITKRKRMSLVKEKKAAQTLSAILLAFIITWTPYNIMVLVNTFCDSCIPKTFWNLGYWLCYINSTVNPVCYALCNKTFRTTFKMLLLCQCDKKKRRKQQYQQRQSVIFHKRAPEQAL

SMILES	ED50 (Rattus norvegicus [1]) [mg/kg]	Ratio [2]	ED Arec (Rattus norvegicus [4]) [mg/kg]	Ratio [5]	IC50 [6] [nM]	IC50 [9] [nM]	ED50 (Rattus norvegicus [10]) [mg/kg]	further results
CO/N=C(\Cl)C12CCCN(CC1)C2 (centres undefined)	0.24	10	0.032	8.3	–	–	–	logD [3]: 2.12
CO/N=C(\F)[C@H]1CN2CC[C@H]1C2	–	–	–	–	8.5	–	–	–
C#CCO/N=C/[C@H]1CN2CC[C@H]1C2	–	–	–	–	–	–	–	Ratio [7]: 3.7
CO/N=C(\C#N)[C@H]1CN2CC[C@H]1C2	0.009	4.7	0.0032	2.8	23	2300	0.015	IC50 [8]: 380 nM; IC50 [11]: 610 nM; IC50 [12]: 1180 nM; IC50 [13]: 800 nM
CO/N=C(\C#N)[C@H]1CN2CCC1CC2 [SABCOMELINE]	–	>18.8	–	>18.8	14	310	–	ED50 (Mus musculus [14]): > 10 mg/kg; ED50 (Rattus norvegicus [15]): > 0.32 mg/kg; ED Arec (Rattus norvegicus [16]): 0.017 mg/kg; IC50 [8]: 60 nM; ED50 (Rattus norvegicus [17]): 0.12 mg/kg; IC50 [11]: 180 nM; IC50 [12]: 170 nM; ED50 (Rattus norvegicus [18]): > 0.32 mg/kg; IC50 [13]: 90 nM
C=CCO/N=C/[C@H]1CN2CC[C@H]1C2	–	–	–	–	250	9700	–	–
CO/N=C(\C#N)C12CCCN(CC1)C2 (centres undefined)	0.01	4	–	2	–	–	–	logD [3]: 1.49; IC50 [19]: 49 nM; IC50 [20]: 31 nM; IC50 [21]: 28 nM; IC50 [12]: 99 nM
CO/N=C(\C)C1CN2CCC1CC2 (centres undefined)	> 0.32	>1	–	>1	–	–	> 0.32	logD [3]: 1.88
CO/N=C(/C#N)C1CN2CCC1CC2 (centres undefined)	–	–	–	–	240	1300	–	–
CCO/N=C/[C@H]1CN2CC[C@H]1C2	–	–	–	–	–	–	–	Ratio [7]: >7.8; ED50 (Rattus norvegicus [15]): > 1.8 mg/kg; Ratio [22]: >7.8; Ratio [23]: 23
CO/N=C(\F)C12CCCN(CC1)C2 (centres undefined)	0.024	–	–	2	–	–	–	logD [3]: 1.01
CO/N=C(\C#N)C1CN2CCC1CC2 (centres undefined)	> 0.56	>10.9	–	>10.9	–	–	–	logD [3]: 1.56
CO/N=C(\C#N)C12CCN(CC1)C2	0.0044	1.8	0.0056	0.79	–	–	0.01	IC50 [8]: 300 nM; IC50 [11]: 240 nM; IC50 [12]: 1650 nM; IC50 [13]: 495 nM
CC#CCO/N=C/[C@H]1CN2CC[C@H]1C2	–	–	–	–	115	2900	–	–
CO/N=C/[C@H]1CN2CC[C@H]1C2	–	–	–	–	–	–	–	Ratio [7]: 1.5; IC50 [8]: 2200 nM; IC50 [11]: 220 nM; IC50 [12]: 10000 nM; IC50 [13]: 1100 nM
CO/N=C(/C)C12CCCN(CC1)C2 (centres undefined)	0.042	1	0.068	0.6	46	3400	0.068	logD [3]: 1.65; pKa [24]: 10.1; logD [25]: -1.13
CCN1C(=O)CC2(CCN(C)CC2)C1=O	–	–	–	–	–	–	–	Activity (Mus musculus [26]): 8.6; ED50 (Mus musculus [14]): 3.8 mg/kg; ED Arec (Rattus norvegicus [27]): 0.35 mg/kg
COC(=O)C1=CCCN(C)C1 [ARECOLINE]	0.024	–	0.32	–	–	–	0.022	–
CO/N=C(\Cl)[C@@H]1CN2CC[C@H]1C2	–	–	–	–	100	8880	–	–
CO/N=C(\Br)[C@@H]1CN2CC[C@H]1C2	–	–	–	–	170	2300	–	–
CO/N=C(\C#N)[C@@H]1CN2CCC1CC2	> 1	–	>1	–	140	1130	> 1	–
CO/N=C(\C#N)[C@@H]1CN2CC[C@H]1C2	0.021	4.8	0.005	4.2	21	3175	0.024	IC50 [8]: 1200 nM; IC50 [11]: 700 nM; IC50 [12]: 1500 nM; IC50 [13]: 975 nM
O=C1CCCN1CC#CCN1CCCC1 [OXOTREMORINE]	–	–	–	–	–	–	–	Activity (Mus musculus [26]): 3; ED50 (Mus musculus [14]): 0.07 mg/kg; ED Arec (Rattus norvegicus [27]): 0.023 mg/kg

Source: ChEMBL document CHEMBL1130270, “Design of [R-(Z)]-(+)-alpha-(methoxyimino)-1-azabicyclo[2.2.2]octane-3-acetonitri le (SB 202026), a functionally selective azabicyclic muscarinic M1 agonist incorporating the N-methoxy imidoyl nitrile group as a novel ester bioisostere” (J Med Chem, 1997)
